The results in this text go back to PubChem BioAssay.

Assay [1] is described as follows: hit retest on RPL19A-GFP reporter strain – cell-based, S. cerevisiae, flow cytometry, cherry picks, mother/daughter gates, confirmation (AID 2270;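 active = GFP response below 50% of the DMSO control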). Particulars: 3 h, at 10 µM, stronger effect = lower value, 100 = same GFP as DMSO wells. (In general: In flow cytometry, cells or beads pass a laser one at a time.)
The nature of assay [2]: yeast TOR pathway reporter LAP4-GFP change – cell-based, cherry picks, flow cytometry, mother/daughter gates, confirmation (AID 2271;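 active = GFP response above 150% of the DMSO control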;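 also: ratio of sample to DMSO plate mean so 100% equals DMSO level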). The following applies: S. cerevisiae LAP4-GFP strain, 3 h, at 10 µM, stronger effect = higher value, 100 means same as DMSO control. Summed up:
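System – GFP-fusion yeast strain · Amount – 0.2 OD600 cells · Buffer or medium – SC growth medium · Dosing – single test-compound dose, 10 µM final · Schedule – 3 h treatment at 30 °C with rotation · Detection – GFP by flow cytometry · Read-out – per-gate (all, mother, daughter) GFP response vs DMSO · Benchmarks – positive rapamycin (400 ng/mL), negative DMSO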

A short description of assay [3]: TOR pathway reporter MEP2-GFP, retest of hits – S. cerevisiae, flow cytometry GFP, cherry picks, confirmation (AID 2272;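 active = GFP response above 150% of the DMSO control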;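 also: ratio of well signal to plate DMSO mean so 100% equals DMSO level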). Particulars: S. cerevisiae MEP2-GFP strain, 3 h, at 10 µM, stronger effect = higher value.
Assay [4] in a line: yeast AGP1-GFP fluorescence change, single-dose – cell-based, flow cytometry, S. cerevisiae, cherry picks, confirmation (AID 2273).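 Also: median GFP channel fluorescence over the whole cell population gate.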 Particulars: S. cerevisiae AGP1-GFP strain, 3 h, at 10 µM.
Assay [5] in a line: TOR pathway CIT2 reporter hit retest – S. cerevisiae, GFP fusion, cherry picks, mother/daughter gates, confirmation (AID 2274). Particulars: S. cerevisiae CIT2-GFP strain, flow cytometry, 3 h, at 10 µM, stronger effect = higher value.
Where [6] appears, read: measured here: daughter cell gate.
The mark [7] stands for this setting: measured here: mother cell gate.
Where [8] appears, read: measured here: daughter cell gate response.
Where [9] appears, read: measured here: mother cell gate response.

Calls of active or inactive are those of the source.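 The calls were made as follows, unless noted: active = GFP response above 150% of the DMSO level; inconclusive = fewer than 70 events counted for a yeast strain; inactive = the rest.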

Take `N#C/C(=C\c1c(N2CCC(C(N)=O)CC2)nc2ccccn2c1=O)C(=O)NCc1ccco1`: the GFP response vs DMSO in assay [1] was 97.8% (inactive); in assay [1] (setting [6]), 98.8%; in assay [1] (setting [7]), 97.6%; in assay [3], 102% (inactive). The GFP response relative to DMSO in assay [2] is 101% (inactive); in assay [2] (setting [8]), 99.3%; in assay [2] (setting [9]), 99.5%. In addition, the GFP response, % of DMSO is 99.3% (inactive) in assay [4], 104% (inactive) in assay [5], 102% in assay [5] (setting [6]) and 101% in assay [5] (setting [7]).

As for `CCOc1ccc(-c2noc(-c3ccncc3)n2)cc1OCC`, the GFP response vs DMSO in assay [1] is 96.4% (inactive); in assay [1] (setting [6]), 93.7%; in assay [1] (setting [7]), 95.7%; in assay [3], 116% (inactive). Also, the GFP response relative to DMSO was 106% (inactive) in assay [2], 106% in assay [2] (setting [8]) and 106% in assay [2] (setting [9]). Further, the GFP response, % of DMSO was 98.8% (inactive) in assay [4], 102% (inactive) in assay [5], 103% in assay [5] (setting [6]) and 99.3% in assay [5] (setting [7]).

With `O=c1[nH]c2c(=O)[nH]cnc2nc1-c1ccccc1`, the GFP response vs DMSO was 103% (inactive) in assay [1], 94.9% in assay [1] (setting [6]), 96.3% in assay [1] (setting [7]) and 101% (inactive) in assay [3]. Also, the GFP response relative to DMSO in assay [2] was 97% (inactive); in assay [2] (setting [8]), 95.9%; in assay [2] (setting [9]) it was 88.8%. In addition, the GFP response, % of DMSO in assay [4] was 98.2% (inactive); in assay [5] it was 97.3% (inactive); in assay [5] (setting [6]) it was 86.6%; in assay [5] (setting [7]) it was 89.5%.

`CC1=CCC(C(=O)O)C(C(=O)Nc2ccc(-c3nc4ccc(C)cc4s3)cc2)C1` (configuration not stated): the GFP response vs DMSO in assay [1] is 99.2% (inactive); in assay [1] (setting [6]), 100%; in assay [1] (setting [7]) it was 100%; in assay [3], 98.8% (inactive). The figures for the GFP response relative to DMSO in assay [2], in assay [2] (setting [8]) and in assay [2] (setting [9]) were 96.1% (inactive), 96.6% and 96.2%, respectively. The GFP response, % of DMSO is 101% (inactive) in assay [4], 112% (inactive) in assay [5], 110% in assay [5] (setting [6]) and 113% in assay [5] (setting [7]).

On to `COc1ccccc1-c1noc(-c2cc(OC)c(OC)c(OC)c2)n1`, for which the GFP response vs DMSO in assay [1] was 97.2% (inactive); in assay [1] (setting [6]), 96.4%; in assay [1] (setting [7]) it was 96.3%; in assay [3] it was 104% (inactive). For the same molecule, the GFP response relative to DMSO in assay [2] is 103% (inactive); in assay [2] (setting [8]) it was 105%; in assay [2] (setting [9]) it was 105%. For the same molecule, the GFP response, % of DMSO is 99.2% (inactive) in assay [4], 99.1% (inactive) in assay [5], 96.5% in assay [5] (setting [6]) and 98.7% in assay [5] (setting [7]).

For the molecule `Cc1ccc(N2C(=O)C3C4C=CC(CNC(=S)Nc5ccc(F)cc5)(O4)C3C2=O)cc1` (configuration not stated), the GFP response vs DMSO in assay [1] was 98.4% (inactive); in assay [1] (setting [6]) it was 99.9%; in assay [1] (setting [7]), 97.5%; in assay [3], 108% (inactive). The GFP response relative to DMSO in assay [2] is 102% (inactive); in assay [2] (setting [8]), 103%; in assay [2] (setting [9]), 103%. For the same molecule, the GFP response, % of DMSO was 105% (inactive) in assay [4], 110% (inactive) in assay [5], 110% in assay [5] (setting [6]) and 110% in assay [5] (setting [7]).

In the case of `COCc1nnc(NC(=O)c2ccc(S(=O)(=O)N(C)c3ccccc3)cc2)o1`, the GFP response vs DMSO in assay [1] was 96.8% (inactive); in assay [1] (setting [6]), 96.6%; in assay [1] (setting [7]), 97.1%; in assay [3], 100% (inactive). The results for the GFP response relative to DMSO in assay [2], in assay [2] (setting [8]) and in assay [2] (setting [9]) were 101% (inactive), 99.2% and 98.3%, respectively. For the same molecule, the GFP response, % of DMSO in assay [4] is 92.5% (inactive); in assay [5], 96.9% (inactive); in assay [5] (setting [6]), 97.2%; in assay [5] (setting [7]), 97.3%.

On to `COc1cc(N2C(=O)C=CC2=O)c(OC)cc1Cl`, for which the GFP response vs DMSO in assay [1] was 85.7% (inactive); in assay [1] (setting [6]), 90%; in assay [1] (setting [7]), 75%; in assay [3] it was 133% (inactive). Moreover, the GFP response relative to DMSO in assay [2] is 303% (active); in assay [2] (setting [8]), 211%; in assay [2] (setting [9]) it was 272%. Moreover, the GFP response, % of DMSO in assay [4] was 108% (inactive); in assay [5], 90% (inactive); in assay [5] (setting [6]), 96.5%; in assay [5] (setting [7]), 79.4%.

For `CCOC(=O)c1ccc(NC(=O)CCc2nc(-c3cccc(C)c3)no2)cc1`, the GFP response vs DMSO in assay [1] was 97.8% (inactive); in assay [1] (setting [6]) it was 98.5%; in assay [1] (setting [7]), 98.8%; in assay [3] it was 106% (inactive). For the same molecule, the GFP response relative to DMSO in assay [2] is 102% (inactive); in assay [2] (setting [8]), 101%; in assay [2] (setting [9]) it was 101%. The GFP response, % of DMSO in assay [4] was 95.8% (inactive); in assay [5], 102% (inactive); in assay [5] (setting [6]) it was 102%; in assay [5] (setting [7]) it was 99.1%.

As to `Cn1ncc(N2CCN(S(=O)(=O)c3ccc(Br)cc3)CC2)c(Cl)c1=O`, the GFP response vs DMSO in assay [1] is 98.2% (inactive); in assay [1] (setting [6]), 97.9%; in assay [1] (setting [7]), 98.7%; in assay [3], 107% (inactive). The GFP response relative to DMSO is 96.7% (inactive) in assay [2], 96% in assay [2] (setting [8]) and 95.1% in assay [2] (setting [9]). For the same molecule, the GFP response, % of DMSO in assay [4] is 99.3% (inactive); in assay [5], 98.3% (inactive); in assay [5] (setting [6]) it was 101%; in assay [5] (setting [7]) it was 97.3%.

Consider `COc1ccc(-c2[nH]ncc2N=Nc2ccccc2)cc1`, for which the GFP response vs DMSO in assay [1] was 96.2% (inactive); in assay [1] (setting [6]), 94.3%; in assay [1] (setting [7]), 96.6%; in assay [3], 94.4% (inactive). The values for the GFP response relative to DMSO in assay [2], in assay [2] (setting [8]) and in assay [2] (setting [9]) were 107% (inactive), 104% and 108%, respectively. Besides, the GFP response, % of DMSO in assay [4] is 92.2% (inactive); in assay [5], 97.2% (inactive); in assay [5] (setting [6]), 98.4%; in assay [5] (setting [7]) it was 93.7%.

As for `COCCN(CCOC)S(=O)(=O)c1ccc(C(=O)Nc2nnc(C)o2)cc1`, the GFP response vs DMSO in assay [1] is 100% (inactive); in assay [1] (setting [6]) it was 100%; in assay [1] (setting [7]), 101%; in assay [3], 99% (inactive). The GFP response relative to DMSO in assay [2] was 99.5% (inactive); in assay [2] (setting [8]), 97.5%; in assay [2] (setting [9]), 98.4%. For the same molecule, the GFP response, % of DMSO in assay [4] is 100% (inactive); in assay [5], 102% (inactive); in assay [5] (setting [6]), 103%; in assay [5] (setting [7]), 101%.

For `CCN(CC)N=Nc1[nH]nc2nc(C)cc(C)c12`, the GFP response vs DMSO in assay [1] is 127% (inactive); in assay [1] (setting [6]), 103%; in assay [1] (setting [7]) it was 118%; in assay [3], 137% (inactive). Further, the GFP response relative to DMSO was 120% (inactive) in assay [2], 102% in assay [2] (setting [8]) and 116% in assay [2] (setting [9]). For the same molecule, the GFP response, % of DMSO is 120% (inactive) in assay [4], 133% (inactive) in assay [5], 123% in assay [5] (setting [6]) and 134% in assay [5] (setting [7]).

As to `Cc1ccc(NCN2C(=O)C3C4C=CC(C4)C3C2=O)cc1` (configuration not stated), the GFP response vs DMSO is 96.4% (inactive) in assay [1], 97% in assay [1] (setting [6]), 98.1% in assay [1] (setting [7]) and 97.5% (inactive) in assay [3]. Besides, the values for the GFP response relative to DMSO in assay [2], in assay [2] (setting [8]) and in assay [2] (setting [9]) were 95.3% (inactive), 93.6% and 96.5%, respectively. Besides, the GFP response, % of DMSO in assay [4] was 98.4% (inactive); in assay [5] it was 102% (inactive); in assay [5] (setting [6]), 102%; in assay [5] (setting [7]) it was 100%.

As to `COCCCN1C(=O)C2C(C(=O)Nc3cc(C)cc(C)c3)C3C=CC2(O3)C1C(=O)NC1CCCCC1` (configuration not stated), the GFP response vs DMSO is 100% (inactive) in assay [1], 101% in assay [1] (setting [6]), 101% in assay [1] (setting [7]) and 102% (inactive) in assay [3]. The GFP response relative to DMSO was 95% (inactive) in assay [2], 100% in assay [2] (setting [8]) and 98.3% in assay [2] (setting [9]). The GFP response, % of DMSO is 96.7% (inactive) in assay [4], 112% (inactive) in assay [5], 105% in assay [5] (setting [6]) and 114% in assay [5] (setting [7]).

In the case of `Cc1ccc(Nc2c(-c3ccccn3)nc3ccc(C)cn23)cc1`, the GFP response vs DMSO is 97.4% (inactive) in assay [1], 106% in assay [1] (setting [6]), 98.6% in assay [1] (setting [7]) and 108% (inactive) in assay [3]. In addition, the GFP response relative to DMSO is 148% (inactive) in assay [2], 137% in assay [2] (setting [8]) and 153% in assay [2] (setting [9]). For the same molecule, the GFP response, % of DMSO was 82.9% (inactive) in assay [4], 105% (inactive) in assay [5], 121% in assay [5] (setting [6]) and 93.3% in assay [5] (setting [7]).

Regarding `COc1ccc(OC)c(C(=O)/C=C/c2ccccc2C(F)(F)F)c1`, the GFP response vs DMSO in assay [1] was 97.6% (inactive); in assay [1] (setting [6]), 95.8%; in assay [1] (setting [7]), 98.7%; in assay [3] it was 105% (inactive). Further, the GFP response relative to DMSO in assay [2] is 102% (inactive); in assay [2] (setting [8]), 103%; in assay [2] (setting [9]), 103%. The GFP response, % of DMSO in assay [4] was 98.9% (inactive); in assay [5], 94.7% (inactive); in assay [5] (setting [6]), 96.8%; in assay [5] (setting [7]), 94.7%.
